# A selection: hits, their analogues and other compounds. The true share with any hit is near 2.6%.
# TAAR1 ag = agonists of human TAAR1. CHO RD-HGA16 TAAR1, Fluo-8 calcium fluorescence; vehicle wells 0%, saturating PEA agonist 100%. Q96RJ0. 0.99% of 360,000 active. AID 624467. activation, % at 3 µM;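 active = activation above the mean activation of all test compounds in the run plus 3 SD, cut at about 38% in these data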
# Target sequence (Q96RJ0 whole entry, looked up): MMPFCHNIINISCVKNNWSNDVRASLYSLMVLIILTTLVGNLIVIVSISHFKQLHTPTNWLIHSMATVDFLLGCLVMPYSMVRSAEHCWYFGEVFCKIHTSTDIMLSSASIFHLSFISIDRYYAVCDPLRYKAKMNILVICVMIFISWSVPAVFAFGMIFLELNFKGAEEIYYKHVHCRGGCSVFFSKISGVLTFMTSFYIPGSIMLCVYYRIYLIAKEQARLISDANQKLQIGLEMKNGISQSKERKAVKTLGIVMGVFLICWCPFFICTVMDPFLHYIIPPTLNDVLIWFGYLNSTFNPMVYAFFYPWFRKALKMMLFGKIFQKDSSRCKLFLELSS
#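 Test system: RD-HGA16 (CHO) cells co-expressing Gα16 and hTAAR1; dosing: one-point dosing at 3 µM (nominal); timing: 17-24 h seeding, 75 min 37 °C dye, 30 min RT; signal: kinetic Fluo-8 calcium fluorescence; read-out basis: % activation relative to PEA EC100 response; controls: DMSO and PEA EC100; replicates: n 1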
# VLA-4 inh = inhibition in a human VLA-4 binding assay. inhibition, % (about 7 µM as worked out from the volumes in the protocol). P13612. 0.2% of 330,000 active. VLA-4 expressing cells, ligand binding flow cytometry; in the data active = inhibition above about 50%
# Rce1 inh = inhibitors of yeast Ras-converting enzyme; AID 2563; yeast membranes, quenched prenylated peptide cleavage fluorescence; calls only; Q03530; 0.27% of 290,000 active;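 active = fall in fluorescence gain of 50% or more versus controls, with final raw signal at or below 3038400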
# Target sequence (Q03530 whole entry, looked up): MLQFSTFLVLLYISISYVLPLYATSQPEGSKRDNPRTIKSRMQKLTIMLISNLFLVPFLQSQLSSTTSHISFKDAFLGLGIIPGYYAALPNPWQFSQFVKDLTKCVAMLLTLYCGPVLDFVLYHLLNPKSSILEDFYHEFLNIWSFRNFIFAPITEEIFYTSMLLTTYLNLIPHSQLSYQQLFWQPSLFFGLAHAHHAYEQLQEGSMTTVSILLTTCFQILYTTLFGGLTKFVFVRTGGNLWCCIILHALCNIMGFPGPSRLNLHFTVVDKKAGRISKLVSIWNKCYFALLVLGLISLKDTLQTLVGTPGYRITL
# Platelet DG rel = modulates dense granule release in human platelets | human platelet-rich plasma, SFLLRN dense granule ATP release, luminescence | 0.22% of 300,000 active | inhibition, %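 (compounds screened at 7.5 µM in platelet-rich plasma)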;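 active = mean replicate score, as percent of positive control, at or above 50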
# TAAR1 antagonist = antagonists of human TAAR1. Q96RJ0. CHO RD-HGA16 TAAR1, Fluo-8 calcium fluorescence, antagonist. inhibition, % at 3 µM. 1.5% of 360,000 active. AID 624466;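 active = inhibition above a per-plate cutoff, the mean inhibition of test compounds on that plate plus 3 SD, cut at about 49% in these data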
#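 Test system – hTAAR1-expressing CHO RD-HGA16 cells, Gα16-coupled · Also added – β-PEA at EC80 concentration, post-compound challenge · Compound – 3 µM, single point · Incubation – dye loading 75 min at 37 °C, then 30 min room temperature · Measured by – Fluo-8 intracellular calcium dye fluorescence, real-time kinetic reads · Benchmarks – vehicle and agonist controls · Replicates – singlicate, one well per test compound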
# TAAR1 ag conf = human TAAR1 agonism, confirmed; shares compounds with TAAR1 ag; CHO RD-HGA16 TAAR1, Fluo-8 calcium fluorescence; scaled: DMSO 0%, maximal phenethylamine 100%; activation, % at 3 µM; 82% of 2,400 active;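 active = activation above a cutoff set at the run's mean compound activation plus 3 SD, cut at about 39% in these data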
# Ga16 ag counter = counter-screen for TAAR1 agonists: nonselective agonists in parental cells; shares compounds with TAAR1 ag; CHO-Ga16 parental, Fluo-8 calcium fluorescence; normalized to maximal ATP response, DMSO zero; activation, % at 3 µM; 50% of 2,400 active; AID 651787;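 active = activation above the run cutoff, the mean activation over all tested wells plus 3 SD, cut at about 12% in these data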
# TAAR1 desensitize = counter-screen for human TAAR1 agonists: agonists that desensitize TAAR1. 46% of 2,400 active. CHO RD-HGA16 hTAAR1, Fluo-8 calcium, beta-PEA response inhibition. shares compounds with TAAR1 ag. inhibition, % at 3 µM;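 active = inhibition above the run cutoff, the mean inhibition of all test compounds plus 3 SD, cut at about 49% in these data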;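 note: beta-PEA stimulus applied at its EC80; loss of beta-PEA calcium signal after compound pretreatment read as receptor desensitization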
# Ga16 nonsel ant = nonselective Ga16 antagonism, counter-screen; shares compounds with TAAR1 ag; CHO-Ga16 ATP-induced calcium, Fluo-8 fluorescence; inhibition, % at 3 µM; 39% of 2,400 active; AID 651952;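 active = inhibition above the plate's mean compound inhibition plus 3 SD, computed per plate, cut at about 22% in these data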
# Hits are given with their value; 0 = inactive; - = not tested or not shown.
SMILES,TAAR1 ag,VLA-4 inh,Rce1 inh,Platelet DG rel,TAAR1 antagonist,TAAR1 ag conf,Ga16 ag counter,TAAR1 desensitize,Ga16 nonsel ant
CC(C)(Cc1ccc(O)cc1)NC(=O)CC(=O)N/N=C/c1ccc([N+](=O)[O-])cc1,0,0,0,0,0,-,-,-,-
CCC1(CC)Cc2ccccc2C(=C(C#N)C#N)N1,0,0,0,0,0,-,-,-,-
CC1(C)CC(=O)C(=CN2CCN(C(=O)c3ccco3)CC2)C(=O)C1,54,-,0,0,0,63,0,0,0
N#Cc1ccc(N=c2ssnc2Cl)cc1,48,0,0,0,0,53,44,0,25
Cc1nn(C)c(Cl)c1/C=N/OC(=O)c1ccc(F)cc1,88.0,0,0,0,0,0,0,0,0
COc1cccc(CN2CCNC(=O)C2CC(=O)N2CCOc3ccccc3C2)c1OC (stereo not drawn),66,0,0,0,0,73,0,0,0
Cc1sc(NC(=O)CSc2nnc(COc3ccccc3)n2C)c(C#N)c1C,53,0,0,0,0,0,0,0,0
COc1ccccc1CCNS(=O)(=O)CCNC(=O)c1ccc2c(c1)OCO2,74.0,0,0,0,0,90.8,0,73.3,0
Nc1nonc1-n1nnc(C(=O)N/N=C/c2ccncc2)c1CSc1ccc(Cl)cc1,0,0,0,0,0,-,-,-,-
NC(Cc1ccc(C(F)(F)F)cc1)c1csc(NC(=O)Nc2ccccc2)n1 (stereo not drawn),50.4,-,-,-,0,60.9,39.7,62.6,53.1
O=C(Nc1ccccc1F)N1CCc2ccccc2C1,50,0,0,0,0,40,0,0,0
COc1cc(C(c2sc3nc(C)nn3c2O)N2CCc3ccccc3C2)cc(OC)c1OC (stereo not drawn),45,0,0,0,0,45,0,0,0
S=C(NCCCN1CCOCC1)N(Cc1ccccc1)Cc1ccccc1,0,0,0,0,0,-,-,-,-
CCCCCCOc1ccc(/C(C)=N/NC2=NCCN2)cc1,63,0,0,0,0,48,23,0,24
c1ccc2cc(C3CCCCC3)ncc2c1,0,0,-,-,0,-,-,-,-
CCCNC(=O)N[C@H]1C=C[C@H](CC(=O)NC2CCCCC2)O[C@@H]1CO,0,-,-,-,0,-,-,-,-
CC(C)c1ccc(-c2nnc(N)s2)cc1,0,0,0,0,0,-,-,-,-
COc1ccc2nc(C)cc(NCc3cccc(C(F)(F)F)c3)c2c1,0,0,0,0,0,-,-,-,-
Cc1cc(NC(=O)C2CCCC2)n(-c2nc3ccccc3[nH]2)n1,56,0,0,0,0,0,0,0,0
CN1CCN(c2nc(-c3ccccc3Cl)nc3ccccc23)CC1,0,0,0,0,0,-,-,-,-
CC(C)(C)CN1CCNC(=O)C1CC(=O)N1CCOc2ccccc2C1 (stereo not drawn),59,0,0,0,0,54,0,0,0
CCOC(=O)c1ccc2nc(NC(=O)c3ccco3)sc2c1,0,0,0,0,0,-,-,-,-
O=C1OC(c2ccccc2)(c2ccccc2)c2ccsc21,0,-,-,-,0,-,-,-,-
Cc1cnn(C(=S)NCCc2ccccc2)c1,48,0,0,0,0,0,0,0,0
CC1Nc2ncnc(N3CCc4ccccc4C3)c2N(Cc2ccc(Br)cc2)C1=O (stereo not drawn),83,-,0,0,0,0,0,0,0
SMILES,TAAR1 ag,VLA-4 inh,Rce1 inh,Platelet DG rel,TAAR1 antagonist,TAAR1 ag conf,Ga16 ag counter,TAAR1 desensitize,Ga16 nonsel ant
COc1ccc(C(CNC(=O)COc2ccc(Cl)c(C)c2)N2CCCCC2)cc1 (stereo not drawn),0,0,0,0,0,-,-,-,-
CCOC(=O)C1CCN(C(=O)CSc2nc3ncccc3[nH]2)CC1,0,0,0,0,0,-,-,-,-
O=C1c2ccccc2C(=O)N1Cc1ccco1,0,0,0,0,0,-,-,-,-
C[C@H](CO)N1C[C@H](C)[C@@H](CN(C)Cc2ccc(F)cc2)Oc2ncc(Br)cc2C1=O,0,-,-,-,0,-,-,-,-
COc1cc(CNCCc2c[nH]c3ccccc23)ccc1OCc1ccc(F)cc1,59.9,0,0,0,49.5,53.8,30.4,52.2,49.2
CCC(C)NCCOc1ccc(C(C)(C)c2ccccc2)cc1 (stereo not drawn),53.8,0,0,0,0,69.3,39.4,0,26.4
O=C(N[C@H](C(=O)N1CCC[C@H]1C(=O)NCCc1ccccc1Cl)c1ccccc1)c1cccs1,-,-,-,-,-,-,0,-,0
O=C(Nc1ccccc1)Nc1ccc(Oc2cccnc2)nc1,67.2,0,-,0,0,89.8,11.9,80.0,0
NC(Cc1ccc(C(F)(F)F)cc1)c1csc(Nc2cc(Oc3ccccc3)ncn2)n1 (stereo not drawn),48.3,-,-,-,0,38.1,21.2,0,37.8
Cc1ccc(NS(=O)(=O)c2ccc(C(=O)N3CC(C)OC(C)C3)cc2)cc1 (stereo not drawn),127,0,0,0,57,118,68,61,31
C[C@@H]1CN([C@H](C)CO)C(=O)CCCn2nncc2CO[C@H]1CN(C)C(=O)c1ccccc1,0,-,-,-,0,-,-,-,-
Oc1cccc(C=NNc2ccccn2)c1,0,-,-,-,0,-,-,-,-
COc1ccc2c(c1)C1(C)CC(C)(C)N2C(=O)N1c1ccccc1 (stereo not drawn),44.1,0,0,0,0,0,0,0,0
Cc1cccc(OC(C)C(=O)Nc2cc(Cl)ccc2-n2cncn2)c1 (stereo not drawn),0,0,-,-,0,-,-,-,-
Cc1ccccc1OCC(=O)N1CCc2ccccc2C1,42,0,0,0,0,88,0,0,0
Cc1cccc(NC(=S)NC(=O)Cc2ccccc2)c1C,82,0,0,0,65,77,55,0,32
CC(C)CC(C(=O)N1CCc2ccccc2C1)N1C(=O)c2ccccc2C1=O (stereo not drawn),75,0,0,0,0,77,0,65,0
Cc1nn(C(=O)CCC(=O)NCCc2ccccc2)c2ccccc12,-,0,0,0,-,-,0,-,0
CC(C)(C)c1ccc(OCCNCc2ccccc2)cc1,70.7,0,0,0,0,71.5,34.5,0,0
